Measurements: ChEMBL document CHEMBL5390270, “Synthesis, anti-inflammatory activity, inverse molecular docking, and acid dissociation constants of new naphthoquinone-thiazole hybrids” (Bioorg Med Chem, 2023)
Activity calls are given as the source filed them. No cut-off for these calls is given here.

What was measured:
Format in all cases: functional, cell-based
[1] = tested on: J774.2; experiment: Antiproliferative activity against LPS-stimulated mouse J774.2 cells assessed as reduction in cell viability at 1 to 5 ug/mL incubated for 1 day by trypan blue staining analysis; conditions: dose 1-5 µg/ml
Procedure, shortened: (§1)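 J774.2 macrophages in RPMI 1640 with 10 % FBS, antibiotics and sodium pyruvate, 37 °C, 5 % CO₂. Cells were exposed for 1 day to molecules at 1, 2 and 5 µg/mL with or without LPS, with SA at 5 µg/mL as control. Supernatants were removed, cells washed in PBS, then counted with trypan blue to give viability. N = 3.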

[2] = tested on: J774.2; experiment: Antiproliferative activity against LPS-stimulated mouse J774.2 cells assessed as reduction in cell viability at 1 to 5 ug/mL incubated for 1 day in presence of LPS by trypan blue staining analysis; conditions: dose 1-5 µg/ml; procedure, shortened: as §1
[3] = tested on: J774.2; experiment: Antiinflammatory activity in LPS-stimulated mouse J774.2 cells assessed as reduction in TNF-alpha level at 1 to 5 ug/mL incubated for 12 hrs by ELISA analysis; conditions: dose 1-5 µg/ml, time 24.0 hrs, in the assay text read “24 hrs” for “12 hrs”
Procedure, shortened: (§2)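 J774.2 macrophages in RPMI 1640 with 10 % FBS, 1 % penicillin/streptomycin and sodium pyruvate, 24-well plates, 37 °C, 5 % CO₂. Cells were stimulated for 1 day with test molecules at 1, 2 and 5 µg/mL plus LPS. SA at 5 µg/mL served as control. Supernatant TNF-α or IL6 was read by sandwich ELISA: biotin-antibody, streptavidin-HRP, TMB, absorbance at 450 nm. N = 3.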

[4] = tested on: J774.2; experiment: Antiinflammatory activity in mouse J774.2 cells assessed as reduction in TNF-alpha level at 1 to 5 ug/mL […] by ELISA analysis; conditions: dose 1-5 µg/ml
Procedure, shortened: (§3)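 J774.2 macrophages were cultured in RPMI 1640 with 10 % FBS, antibiotics and sodium pyruvate at 37 °C, 5 % CO₂. Cells received molecules at 1, 2 and 5 µg/mL for 1 day without LPS. Supernatant TNF-α or IL6 was quantified by sandwich ELISA with TMB read-out at 450 nm. N = 3.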

[5] = tested on: J774.2; experiment: Antiinflammatory activity in mouse J774.2 cells assessed as reduction in IL-6 production at 1 to 5 ug/mL […] by ELISA analysis; conditions: dose 1-5 µg/ml; procedure, shortened: as §3
[6] = tested on: J774.2; experiment: Antiinflammatory activity in LPS-stimulated mouse J774.2 cells assessed as reduction IL-6 production at 2 to 5 ug/mL incubated for […] by ELISA analysis; conditions: dose 2-5 µg/ml; procedure, shortened: as §2
[7] = tested on: J774.2; experiment: Antiinflammatory activity in LPS-stimulated mouse J774.2 cells assessed as reduction in IL-6 production at 1 ug/ml incubated for […] by ELISA analysis; conditions: dose 1.0 µg/ml; procedure, shortened: as §2
[8] = tested on: J774.2; experiment: Antiinflammatory activity in LPS-stimulated mouse J774.2 cells assessed as reduction in TNF-alpha level at 5 ug/mL incubated for 12 hrs by ELISA analysis; conditions: dose 5.0 µg/ml, time 24.0 hrs, in the assay text read “24 hrs” for “12 hrs”; procedure, shortened: as §2
[9] = tested on: J774.2; experiment: Antiinflammatory activity in LPS-stimulated mouse J774.2 cells assessed as reduction in IL-6 production at 2 to 5 ug/ml […] by ELISA analysis; conditions: dose 2-5 µg/ml; procedure, shortened: as §2
[10] = tested on: J774.2; experiment: Antiinflammatory activity in LPS-stimulated mouse J774.2 cells assessed as reduction in IL-6 production at 1 to 5 ug/ml […] by ELISA analysis; conditions: dose 1-5 µg/ml; procedure, shortened: as §2
[11] = tested on: J774.2; experiment: Antiinflammatory activity in LPS-stimulated mouse J774.2 cells assessed as reduction in TNF-alpha level at 1 to 2 ug/mL […] by ELISA analysis; conditions: dose 1-2 µg/ml; procedure, shortened: as §2
[12] = tested on: J774.2; experiment: Antiinflammatory activity in LPS-stimulated mouse J774.2 cells assessed as reduction IL-6 production at 5 ug/mL […] by ELISA analysis; conditions: dose 5.0 µg/ml; procedure, shortened: as §2

| Structure (SMILES) | Activity [1] | Activity [2] | Activity [3] | Activity [4] | Activity [5] | Activity [6] | Activity [7] | Activity [8] | Activity [9] | Activity [10] | Activity [11] | Activity [12] |
| --- | --- | --- | --- | --- | --- | --- | --- | --- | --- | --- | --- | --- |
| NC1=C(n2c(-c3ccc(F)cc3)cs/c2=N\C(=O)c2ccc([N+](=O)[O-])cc2)C(=O)c2ccccc2C1=O | inactive | inactive | Active | inactive | inactive |  |  |  |  |  |  |  |
| NC1=C(n2c(-c3ccc(Br)cc3)cs/c2=N\C(=O)c2ccc([N+](=O)[O-])cc2)C(=O)c2ccccc2C1=O | inactive | inactive | Active | inactive | inactive |  |  |  |  |  |  |  |
| NC1=C(n2c(-c3ccc(Cl)cc3)cs/c2=N\C(=O)c2ccc(Cl)c([N+](=O)[O-])c2)C(=O)c2ccccc2C1=O | inactive | inactive |  | inactive | inactive | Active | inactive |  |  |  |  |  |
| NC1=C(n2c(-c3ccc(F)cc3)cs/c2=N\C(=O)c2cccc([N+](=O)[O-])c2)C(=O)c2ccccc2C1=O | inactive | inactive |  | inactive | inactive |  |  |  |  |  |  |  |
| NC1=C(n2c(-c3ccc(Cl)cc3)cs/c2=N\C(=O)c2cccc([N+](=O)[O-])c2)C(=O)c2ccccc2C1=O | inactive | inactive |  | inactive | inactive |  |  | Active | Active |  |  |  |
| NC1=C(n2c(-c3ccccc3)cs/c2=N\C(=O)c2ccc([N+](=O)[O-])cc2)C(=O)c2ccccc2C1=O | inactive | inactive | inactive | inactive | inactive |  |  |  |  |  |  |  |
| NC1=C(n2c(-c3ccc(Br)cc3)cs/c2=N\C(=O)c2cccc([N+](=O)[O-])c2)C(=O)c2ccccc2C1=O | inactive | inactive |  | inactive | inactive |  |  |  |  | Active |  |  |
| NC1=C(n2c(-c3ccccc3)cs/c2=N\C(=O)c2ccc(Cl)c([N+](=O)[O-])c2)C(=O)c2ccccc2C1=O | inactive | inactive |  | inactive | inactive |  |  |  |  | Active |  |  |
| NC1=C(n2c(-c3ccccc3)cs/c2=N\C(=O)c2cccc([N+](=O)[O-])c2)C(=O)c2ccccc2C1=O | inactive | inactive |  | inactive | inactive |  |  | Active |  |  | inactive |  |
| NC1=C(n2c(-c3ccc(Br)cc3)cs/c2=N\C(=O)c2ccc(Cl)c([N+](=O)[O-])c2)C(=O)c2ccccc2C1=O | inactive | inactive |  | inactive | inactive |  |  |  |  |  |  | Active |
| NC1=C(n2c(-c3ccc(Cl)cc3)cs/c2=N\C(=O)c2ccc([N+](=O)[O-])cc2)C(=O)c2ccccc2C1=O | inactive | inactive | Active | inactive | inactive |  |  |  |  |  |  |  |
| NC1=C(n2c(-c3ccc(F)cc3)cs/c2=N\C(=O)c2ccc(Cl)c([N+](=O)[O-])c2)C(=O)c2ccccc2C1=O | inactive | inactive |  | inactive | inactive |  |  |  |  |  |  |  |
